Assay results from different studies.
Protocols differ between the studies behind these lines.
Effect on: metabolic stability
Sample: liver microsomes

Structure (SMILES)	host	concentration	pH	microsomal CLint [µL/min/mg]
COCC(=O)N1CCC[C@H](C(=O)NCc2nc(-c3ccc(-c4ccccc4)cc3)cs2)C1	male Sprague-Dawley rat	0.5 µM		194
N#Cc1ccc(C[C@H](Nc2c(Nc3ccc(F)cc3)c(=O)c2=O)C(=O)N2CCc3ccccc32)cc1	rat	10 µM	pH 7.4	34.6
COc1ccc(Cn2cc(CO[C@@H]3O[C@H]4[C@H](OC[C@H]4O)[C@H]3O)nn2)cc1	rat			< 14.4
O=C(Nc1ccc(OC(F)(F)Cl)cc1)c1cnc(N2CC[C@@H](O)C2)c(-c2ccn[nH]2)c1	rat	1 µM	pH 7.4	12.9
COCC(=O)N1CCC[C@H](C(=O)NCc2nc(-c3ccc(OC)cc3)cs2)C1	male Sprague-Dawley rat	0.5 µM		39
Cc1[nH]c(C)c(S(=O)(=O)Nc2ccc(C(F)(F)F)c(Cl)c2Cl)c1C(=O)N1CCC(F)(F)C1	rat			21.8
CN1CCC[C@H](OCC(=O)N2CCC[C@H](C(=O)NCc3nc(-c4ccc(C(F)(F)F)cc4)cs3)C2)C1	male Sprague-Dawley rat	0.5 µM		33
N#Cc1ccc(C[C@H](Nc2nnc(-c3ccc(F)cc3)s2)C(=O)N2CCc3ccccc32)cc1	rat	10 µM	pH 7.4	35.9
O=C1c2ccccc2C(=O)N1CCCN1CCN(C(c2ccc(F)cc2)c2ccc(F)cc2)CC1	rat	100 ng/mL		101
Cc1[nH]c(C)c(S(=O)(=O)Nc2ccc(C(F)(F)F)c(Cl)c2)c1C(=O)N(C)C	rat			122
CCOc1c([C@H](C)n2nc(C)c3c(N)ncnc32)cc(Cl)c(F)c1[C@@H]1CNC(=O)C1	rat	0.5 µM	pH 7.4	2.4
N#Cc1ccc(C[C@H](Nc2nnc(-c3ccc(Br)cc3)o2)C(=O)N2CCc3ccccc32)cc1	rat	10 µM	pH 7.4	25.7
CONC(=O)c1cccc2c1cc(C)n2-c1nc2c(c(NCc3ccccc3)n1)CCCN2	rat	1 µM	pH 7.4	413
N#Cc1ccc(C[C@H](Nc2c(Nc3ccc(Br)cc3)c(=O)c2=O)C(=O)N2CCc3ccccc32)cc1	rat	10 µM	pH 7.4	18.1
O=C(NCc1nc(-c2ccccc2)cs1)[C@H]1CCCN(C(=O)COCC(F)F)C1	male Sprague-Dawley rat	0.5 µM		85
Cc1cccc(-c2nnc(N[C@@H](Cc3ccc(C#N)cc3)C(=O)N3CCc4ccccc43)o2)c1	rat	10 µM	pH 7.4	38.5
COCC(=O)N1CCC[C@H](C(=O)NCc2nc(-c3ccc(C)nc3)cs2)C1	male Sprague-Dawley rat	0.5 µM		6.3
